Experimental data taken from ChEMBL document CHEMBL1123825, “Synthesis and activity profiles of new dermorphin-(1-4) peptide analogues” (J Med Chem, 1987).
Non-standard residues stand in square brackets, D forms with d. Residues, ends and D or L forms follow the SMILES beside them. ξ: configuration not given here. Met(O) = CS(=O)CC[C@H](N)C(=O)O; ξA = CC(N)C(=O)O; Sar = CNCC(=O)O

Columns and labels:
Mus musculus [1] = test: The compound was evaluated for the analgesic activity by tail-flick test after icv administration of compound in mouse; value ranges from 14.8-58; format: functional
[2] = biological target: Kappa-type opioid receptor (Cavia porcellus, UniProt P41144); test: Evaluated for the inhibition of [3H]EKC binding to Opioid receptor kappa 1 of guinea pig brain
Mu-type opioid receptor = Mu-type opioid receptor (Cavia porcellus, UniProt P97266); test: Evaluated for the inhibition of [3H]DAGO binding to mu-receptor of guinea pig brain
Outline: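 Male guinea pig brain minus cerebellum, homogenized in 50 mM Tris (pH 7.4), preincubated 37 °C for 45 min; 18 mg tissue per tube. [3H]DAGO 0.6 nM, 40 min at 25 °C, then GF/B filtration. Nonspecific binding defined with […] bremazocine. Six or more concentrations, each in triplicate; IC50 by probit analysis.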

Mus musculus [3] = test: The compound was evaluated for the analgesic activity by tail-flick test after subcutaneous administration of compound in mouse; value ranges from 3.48-14.95; format: functional; settings: sc
Mus musculus [4] = test: The compound was evaluated for the analgesic activity by tail-flick test after subcutaneous administration of compound in mouse; value ranges from 0.54-0.83; format: functional; settings: sc
Mus musculus [5] = test: The compound was evaluated for the analgesic activity by tail-flick test after icv administration of compound in mouse; value ranges from 1.35-3.36; format: functional
Mus musculus [6] = test: The compound was evaluated for the analgesic activity by tail-flick test after icv administration of compound in mouse; value ranges from 0.51-9.7; format: functional
Mus musculus [7] = test: The compound was evaluated for the analgesic activity by tail-flick test after subcutaneous administration of compound in mouse; value ranges from 0.31-1.09; format: functional; settings: sc
[8] = biological target: Mu-type opioid receptor (Cavia porcellus) (UniProt P97266); test: Relative potency with respect to morphine was evaluated for mu-receptor of guinea pig brain
Mus musculus [9] = test: Relative potency was determined for the compound with respect to morphine activity (1) after subcutaneous administration; format: functional
Mus musculus [10] = test: Relative potency was determined for the compound with respect to morphine activity (1) after icv administration; format: functional
Mus musculus [11] = test: The compound was evaluated for the analgesic activity by tail-flick test after icv administration of compound in mouse; value ranges from 27-40.8; format: functional
Mus musculus [12] = test: The compound was evaluated for the analgesic activity by tail-flick test after subcutaneous administration of compound in mouse; value ranges from 2.64-10.0; format: functional; settings: sc
Mus musculus [13] = test: The compound was evaluated for the analgesic activity by tail-flick test after icv administration of compound in mouse; value ranges from 34-72; format: functional
Mus musculus [14] = test: The compound was evaluated for the analgesic activity by tail-flick test after subcutaneous administration of compound in mouse; value ranges from 2.51-17.4; format: functional; settings: sc
Mus musculus [15] = test: The compound was evaluated for the analgesic activity by tail-flick test after icv administration of compound in mouse; value ranges from 6.1-11.4; format: functional
Mus musculus [16] = test: The compound was evaluated for the analgesic activity by tail-flick test after subcutaneous administration of compound in mouse; value ranges from 0.21-1.06; format: functional; settings: sc
Mus musculus [17] = test: The compound was evaluated for the analgesic activity by tail-flick test after icv administration of compound in mouse; value ranges from 6.6-27.1; format: functional
Outline: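 Swiss-Webster mice (23-25 g), tail immersed in 55 °C water, reaction time read before and at various times after icv dosing in saline (4 µL); 10 s cutoff. % analgesia = [(T − T0)/(10 − T0)] × 100. At least four doses, at least eight mice per dose; ED50 estimated at time of peak activity. Opioid specificity checked by naloxone pretreatment (0.5-1 mg/kg sc).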

Mus musculus [18] = test: The compound was evaluated for the analgesic activity by tail-flick test after icv administration of compound in mouse; value ranges from 46.4-120; format: functional
Mus musculus [19] = test: The compound was evaluated for the analgesic activity by tail-flick test after subcutaneous administration of compound in mouse; value ranges from 26.7-99.1; format: functional; settings: sc
Mus musculus [20] = test: The compound was evaluated for the analgesic activity by tail-flick test after subcutaneous administration of compound in mouse; value ranges from 0.28-0.80; format: functional; settings: sc
Mus musculus [21] = test: The compound was evaluated for the analgesic activity by tail-flick test after icv administration of compound in mouse; value ranges from 2.8-12.6; format: functional
Mus musculus [22] = test: The compound was evaluated for the analgesic activity by tail-flick test after subcutaneous administration of compound in mouse; value ranges from 2.60-17.0; format: functional; settings: sc
Mus musculus [23] = test: The compound was evaluated for the analgesic activity by tail-flick test after icv administration of compound in mouse; value ranges from 5.5-16.3; format: functional
Mus musculus [24] = test: The compound was evaluated for the analgesic activity by tail-flick test after subcutaneous administration of compound in mouse; value ranges from 2.92-8.75; format: functional; settings: sc
Mus musculus [25] = test: The compound was evaluated for the analgesic activity by tail-flick test after icv administration of compound in mouse; value ranges from 31-85; format: functional
Mus musculus [26] = test: The compound was evaluated for the analgesic activity by tail-flick test after icv administration of compound in mouse; value ranges from 11.8-23; format: functional
Mus musculus [27] = test: The compound was evaluated for the analgesic activity by tail-flick test after subcutaneous administration of compound in mouse; value ranges from 1.40-4.89; format: functional; settings: sc
Mus musculus [28] = test: The compound was evaluated for the analgesic activity by tail-flick test after subcutaneous administration in mouse; value ranges from 2.69-17.0; format: functional; settings: sc
Mus musculus [29] = test: The compound was evaluated for the analgesic activity by tail-flick test after icv administration of compound in mouse; value ranges from 12.6-41.7; format: functional
Mus musculus [30] = test: The compound was evaluated for the analgesic activity by tail-flick test after icv administration of compound in mouse; value ranges from 2550-4200; format: functional
Mus musculus [31] = organism: Mus musculus; test: animal or person; settings: Tail, sc
Mus musculus [32] = test: The compound was evaluated for the analgesic activity by tail-flick test after icv administration of compound in mouse; value ranges from […]-[…]; format: functional
Mus musculus [33] = test: The compound was evaluated for the analgesic activity by tail-flick test after subcutaneous administration of compound in mouse; value ranges from 0.48-1.51; format: functional; settings: sc

Chain of Kappa-type opioid receptor (P41144 whole entry): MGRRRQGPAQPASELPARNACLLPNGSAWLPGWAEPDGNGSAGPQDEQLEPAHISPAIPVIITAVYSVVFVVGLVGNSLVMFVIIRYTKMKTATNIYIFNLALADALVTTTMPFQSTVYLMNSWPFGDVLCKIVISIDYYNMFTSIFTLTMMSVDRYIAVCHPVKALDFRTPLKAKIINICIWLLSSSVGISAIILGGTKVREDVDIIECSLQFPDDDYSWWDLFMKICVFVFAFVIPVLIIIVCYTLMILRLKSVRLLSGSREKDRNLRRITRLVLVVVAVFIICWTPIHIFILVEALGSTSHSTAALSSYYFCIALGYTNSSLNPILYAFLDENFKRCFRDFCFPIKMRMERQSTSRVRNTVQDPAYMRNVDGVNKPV
Chain of Mu-type opioid receptor (P97266 whole entry): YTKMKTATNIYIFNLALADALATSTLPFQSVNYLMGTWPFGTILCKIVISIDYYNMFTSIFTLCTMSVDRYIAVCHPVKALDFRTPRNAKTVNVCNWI
Chain of Mu-type opioid receptor (Cavia porcellus) (P97266 whole entry): as above

| Compound | IC50 [2] | IC50 (Mu-type opioid receptor) | Relative potency [8] | Relative potency (Mus musculus [9]) | Relative potency (Mus musculus [10]) | other results |
| --- | --- | --- | --- | --- | --- | --- |
| COC(=O)C(C)NC(=O)[C@H](Cc1ccccc1)NC(=O)[C@H](CC[S+](C)[O-])NC(=O)[C@@H](N)Cc1ccc(O)cc1 (stereo not given in full) (H-Y[Met(O)]F[ξA]-OMe) | > 10 µM | 0.009 µM | – | – | – | ED50 (Mus musculus [1]): 18.2 pmol/mouse; ED50 (Mus musculus [3]): 5.16 µmol/kg |
| C[S+]([O-])CC[C@H](NC(=O)[C@@H](N)Cc1ccc(O)cc1)C(=O)N[C@@H](Cc1ccccc1)C(=O)NCC(N)=O (stereo not given in full) (H-Y[Met(O)]FG-NH2) | > 10 µM | 0.0063 µM | – | – | – | ED50 (Mus musculus [4]): 0.66 µmol/kg; ED50 (Mus musculus [5]): 2.01 pmol/mouse |
| C[S+]([O-])CC[C@H](NC(=O)[C@H](Cc1ccc(O)cc1)N=C(N)N)C(=O)N[C@@H](Cc1ccccc1)C(=O)NCC(N)=O (stereo not given in full) | > 10 µM | 0.005 µM | – | – | – | ED50 (Mus musculus [6]): 2 pmol/mouse; ED50 (Mus musculus [7]): 0.53 µmol/kg |
| CC(NC(=O)[C@H](Cc1ccccc1)NC(=O)[C@H](CC[S+](C)[O-])NC(=O)[C@@H](N)Cc1ccc(O)cc1)C(N)=O (stereo not given in full) (H-Y[Met(O)]F[ξA]-NH2) | > 10 µM | 0.017 µM | 0.24 | 2.5 | 93 | ED50 (Mus musculus [11]): 33 pmol/mouse; ED50 (Mus musculus [12]): 4.38 µmol/kg |
| CN(CC(=O)O)C(=O)[C@H](Cc1ccccc1)NC(=O)[C@H](CC[S+](C)[O-])NC(=O)[C@@H](N)Cc1ccc(O)cc1 (stereo not given in full) (H-Y[Met(O)]F[Sar]-OH) | > 10 µM | 0.077 µM | 0.05 | 2.3 | 67 | ED50 (Mus musculus [13]): 45.8 pmol/mouse; ED50 (Mus musculus [14]): 4.63 µmol/kg |
| CC(NC(=O)[C@H](Cc1ccccc1)NC(=O)[C@H](CC[S+](C)[O-])NC(=O)[C@@H](N)Cc1ccc(O)cc1)C(=O)O (stereo not given in full) (H-Y[Met(O)]F[ξA]-OH) | > 10 µM | 0.12 µM | – | – | – | ED50 (Mus musculus [15]): 8.4 pmol/mouse; ED50 (Mus musculus [16]): 0.36 µmol/kg |
| C[C@@H](NC(=O)[C@@H](N)Cc1ccc(O)cc1)C(=O)N[C@@H](Cc1ccccc1)C(=O)NCC(=O)N[C@@H](Cc1ccc(O)cc1)C(=O)N1CCC[C@H]1C(=O)N[C@@H](CO)C(N)=O [DERMORPHIN] | > 10 µM | 0.0057 µM | – | – | – | ED50 (Mus musculus [17]): 11.4 pmol/mouse |
| C[C@@H](NC(=O)[C@@H](N)Cc1ccc(O)cc1)C(=O)N[C@@H](Cc1ccccc1)C(=O)NCC(N)=O (H-Y[dA]FG-NH2) [listing 1 of 2 here] | – | – | – | 0.2 | 45 | ED50 (Mus musculus [18]): 68.8 pmol/mouse; ED50 (Mus musculus [19]): 60.3 µmol/kg |
| CN(CC(N)=O)C(=O)[C@H](Cc1ccccc1)NC(=O)[C@H](CC[S+](C)[O-])NC(=O)[C@@H](N)Cc1ccc(O)cc1 (stereo not given in full) (H-Y[Met(O)]F[Sar]-NH2) | > 10 µM | 0.006 µM | 0.67 | 22.5 | 561 | ED50 (Mus musculus [20]): 0.48 µmol/kg; ED50 (Mus musculus [21]): 5.5 pmol/mouse |
| COC(=O)CNC(=O)[C@H](Cc1ccccc1)NC(=O)[C@H](CC[S+](C)[O-])NC(=O)[C@@H](N)Cc1ccc(O)cc1 (stereo not given in full) (H-Y[Met(O)]FG-OMe) | > 10 µM | 0.005 µM | – | – | – | ED50 (Mus musculus [22]): 4.21 µmol/kg; ED50 (Mus musculus [23]): 10 pmol/mouse |
| COC(=O)CN(C)C(=O)[C@H](Cc1ccccc1)NC(=O)[C@H](CC[S+](C)[O-])NC(=O)[C@@H](N)Cc1ccc(O)cc1 (stereo not given in full) (H-Y[Met(O)]F[Sar]-OMe) | > 10 µM | 0.006 µM | 0.67 | 2.7 | 64 | ED50 (Mus musculus [24]): 4.05 µmol/kg; ED50 (Mus musculus [25]): 47.9 pmol/mouse |
| C[C@@H](NC(=O)[C@@H](N)Cc1ccc(O)cc1)C(=O)N[C@@H](Cc1ccccc1)C(=O)NCC(N)=O (H-Y[dA]FG-NH2) [listing 2 of 2 here] | > 10 µM | 0.0367 µM | – | – | – | – |
| COC(=O)CNC(=O)[C@H](Cc1ccccc1)NC(=O)[C@H](CC[S+](C)[O-])NC(=O)[C@H](Cc1ccc(O)cc1)N=C(N)N (stereo not given in full) | > 10 µM | 0.0235 µM | – | – | – | ED50 (Mus musculus [26]): 15.5 pmol/mouse; ED50 (Mus musculus [27]): 2.39 µmol/kg |
| C[S+]([O-])CC[C@H](NC(=O)[C@@H](N)Cc1ccc(O)cc1)C(=O)N[C@@H](Cc1ccccc1)C(=O)NCC(=O)O (stereo not given in full) (H-Y[Met(O)]FG-OH) | > 10 µM | 0.061 µM | – | – | – | ED50 (Mus musculus [28]): 4.64 µmol/kg; ED50 (Mus musculus [29]): 20.5 pmol/mouse |
| C[C@H](NC(=O)[C@@H](N)Cc1ccc(O)cc1)C(=O)N[C@@H](Cc1ccccc1)C(=O)NCC(N)=O (H-YAFG-NH2) | – | – | 0.11 | – | – | – |
| CN1CC[C@]23c4c5ccc(O)c4O[C@H]2[C@@H](O)C=C[C@H]3[C@H]1C5 [MORPHINE] | – | – | – | – | – | ED50 (Mus musculus [30]): 3090 pmol/mouse; ED50 (Mus musculus [31]): 10.8 µmol/kg |
| COC(=O)CN(C)C(=O)[C@H](Cc1ccccc1)NC(=O)[C@H](CC[S+](C)[O-])NC(=O)[C@H](Cc1ccc(O)cc1)N=C(N)N (stereo not given in full) | > 10 µM | 0.023 µM | 0.17 | 14.4 | 81 | ED50 (Mus musculus [32]): 38.1 pmol/mouse; ED50 (Mus musculus [33]): 0.75 µmol/kg |
